MEKK3 PB1 HTS = raises or lowers MEK5 binding to the human MEKK3 PB1 domain. bead-based flow cytometry, Alexa488-MEK5 binding to MEKK3; actives lie on both sides; 0 = blocked by unlabeled MEK5, 100 = vehicle. actives 1.4% (n = 290,000). binding response (% of control), % at 10 µM;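 active = binding response more than 3 SD above or below the average of its plate-row segment, actives on both sides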;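 also: Alexa488 bead fluorescence after subtracting the streptavidin-only scavenger bead signal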
Apaf-1 inh = inhibitors of human Apaf-1 apoptosome. O14727. reconstituted apoptosome caspase-3 activity, DEVD-Rh110 fluorescence. inhibition, % at 20 µM. actives 0.71% (n = 330,000); active = inhibition of at least 40% at 20 µM;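 also: plate controls were DMSO wells for no effect and DEVD-CHO caspase inhibitor wells for full effect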
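Material: reconstituted apoptosome with Apaf-1, cytochrome c, caspase-9, procaspase-3, dATP / Buffer or medium: pH 7.5 Hepes buffer with CHAPS, BSA, DTT / Also added: cytochrome c with DEVD-Rh110 / Schedule: compound with Apaf-1, dATP, procaspase-3 30 min, then 50 min reaction, room temperature / Technique: rhodamine 110 fluorescence at Ex 480/Em 540 nm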
MEKK2mut PB1 HTS = signal of MEK5 binding to mutant human MEKK2 PB1 domain. AID 1530. percent response, % at 10 µM. actives 0.35% (n = 290,000). bead flow cytometry, Alexa488-MEK5 binding to MEKK2 mutant; in the data active = percent response above about 24%, passing the limit was not always enough
MEKK2wt PB1 HTS = raises or lowers MEK5 binding to wildtype human MEKK2 PB1 domain | bead flow cytometry, Alexa488-MEK5 binding to MEKK2 WT; actives lie on both sides | binding response (% of control), % at 10 µM | actives 1.1% (n = 290,000) | AID 1531; in the data active = binding response below about 67% or above about 130%
PREPL inhibitor = inhibitors of human prolyl oligopeptidase-like enzyme PREPL; Q4J6C6; recombinant PREPL, fluorescence polarization activity-based probe; inhibition, % at 5.96 µM; actives 0.68% (n = 320,000); AID 2751; in the data active = inhibition above about 43%;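 also: 0% = enzyme with DMSO and 100% = wells lacking enzyme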
UBC13 inh = inhibitors of human UBC13 polyubiquitin chain formation; TR-FRET; P61088; actives 0.47% (n = 330,000); inhibition, % at 20 µM; in the data active = inhibition above about 45%, passing the limit was not always enough
Target sequence (P61088 whole entry, looked up): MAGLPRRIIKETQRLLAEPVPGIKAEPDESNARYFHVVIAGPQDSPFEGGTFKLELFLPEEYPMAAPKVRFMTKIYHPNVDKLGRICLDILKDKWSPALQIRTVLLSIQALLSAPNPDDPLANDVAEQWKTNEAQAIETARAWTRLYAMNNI
MEKK2wt confirm = raises or lowers MEK5 binding to wildtype human MEKK2, retest. shares compounds with MEKK3 PB1 HTS. bead flow cytometry, Alexa488-MEK5 binding to MEKK2 WT; actives lie on both sides. binding response (% of control), % at 10 µM. actives 2.4% (n = 5,900); in the data active = binding response below about 16% or above about 210%; inactive = in between
MEKK2mut confirm = signal of MEK5 binding to mutant human MEKK2, retest; shares compounds with MEKK3 PB1 HTS; bead flow cytometry, Alexa488-MEK5 binding to MEKK2 mutant; percent response, % at 10 µM; actives 2% (n = 5,900); in the data active = percent response mostly above about 71%, no sharp cut-off; inactive = mostly below about 38%;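 also: higher means compound restores mutant binding toward wildtype level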
MEKK3-MEK5 inh = MEKK3-MEK5 PB1 inhibition, single concentration confirmation. bead flow cytometry, Alexa488-MEK5 binding to MEKK3; stronger effect = lower value. shares compounds with MEKK3 PB1 HTS. actives 1.8% (n = 5,900). AID 1894. binding response (% of control), % at 10 µM;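 active = binding response below 72% of control, or above a set upper limit, though filed actives all read lower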;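 also: 100% = DMSO only wells and 0% = binding blocked by excess unlabeled MEK5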
Numbers without * were called inactive; x = no result given; [ ] = remark or other dose. Compounds with a hit are over-represented: about 3.1% of the library has one in this group of screens.

SMILES	MEKK3 PB1 HTS	Apaf-1 inh	MEKK2mut PB1 HTS	MEKK2wt PB1 HTS	PREPL inhibitor	UBC13 inh	MEKK2wt confirm	MEKK2mut confirm	MEKK3-MEK5 inh
Cc1cc(C)nc(NC(=O)c2ccc([N+](=O)[O-])c(C)c2)n1	105	2	3	101	2	-1	x	x	x
O=C(CC1OC(=O)c2ccccc21)NNC(=O)c1ccc(F)cc1 (centres undefined)	x	-17	x	x	-3	3	x	x	x
Cn1c(CS(=O)Cc2c(Cl)cccc2Cl)nnc1SCc1ccc(Cl)cc1 (centres undefined)	34*[inhibitor]	8	-26	50	0	10	105	3	105
N#C/C(=C\c1cccs1)c1nc2ccccc2[nH]1	94	x	-3	90	37	x	x	x	x
O=C(N/N=C/c1ccc([N+](=O)[O-])cc1)c1cnccn1	66*[inhibitor]	-17	-19	64	18	-16	96	-4	93
O=C(CCNC(=O)c1ccc(Cl)cc1)Nc1ccccc1N1CCCC1	x	7	x	x	20	0	x	x	x
COc1ccc2[nH]c(C)c(CCNC(=S)Nc3cccc(C)c3)c2c1	1.0*[inhibitor]	7	-14	1.0*[inhibitor]	19	11	93	-6	98
NC(=O)NC(=O)COC(=O)c1cccnc1Nc1ccccc1F	65*[inhibitor]	-7	-49	62*[inhibitor]	1	22	107	2	107
O=C(Nc1cc(S(=O)(=O)N2CCCCC2)ccc1N1CCCCC1)C1CC1	102	8	2	104	-11	18	x	x	x
CC1=CS(=O)(=O)CC1Sc1nc(C)n[nH]1 (centres undefined)	103	-15	-6	99	-1	-2	x	x	x
CCN(CC)C(=O)CC(c1cc(OC)c(OC)c(OC)c1)c1c(OC)cc(OC)c2ccc(=O)oc12 (centres undefined)	123	5	2	151*	-1	-3	101	-6	100
Cc1ccc(SC[C@H](Cc2ccccc2)N2CCN(CCc3ccccc3)CCC2=O)cc1	86	28	8	142*	0	28	124	37	105
O=C(NNC1=C(C(=O)C(F)(F)F)CCC1)c1ccc(Br)cc1	125*	-1	25*	124	-14	-2	101	2	101
C/C(=N\NC(=O)CNC(=O)c1ccccc1Br)c1ccco1	100	0	-1	97	4	3	x	x	x
CCOCc1c(C(=O)OCC(=O)Nc2ccc(C)c(S(=O)(=O)N(C)C)c2)oc2ccccc12	135*	11	0	110	10	-6	105	-2	103
Cc1ccc(Sc2nc(C)cc(C)c2S(C)(=O)=O)cc1	82*[inhibitor]	1	-10	95	11	7	104	-1	100
O=C(c1ccccc1)N1CCN=C1SCc1ccc([N+](=O)[O-])cc1	99	1	11	108	13	5	x	x	x
CCOc1ccc(N2CC(C(=O)Nc3ccc(S(=O)(=O)Nc4nccs4)cc3)CC2=O)cc1 (centres undefined)	103	1	1	103	1	4	x	x	x
CCCOc1ccc(C(CC(=O)O)NC(=O)c2ccc3c(c2)OCO3)cc1 (centres undefined)	2.0*[inhibitor]	-10	-42	1.0*[inhibitor]	1	0	100	-1	96
Cc1cc(C(=O)NCC(c2ccco2)N2CCCC2)c2ccccc2n1 (centres undefined)	x	11	x	x	-1	-5	x	x	x
CC(C)CC(COCc1ccc(Cl)cc1)N1CCN(C(=O)c2ccc(Cl)cc2Cl)CCC1=O (centres undefined)	68	36	-7	82	22	18	x	x	x
Nc1c(N(CCO)C(=O)/C=C/c2ccco2)c(=O)[nH]c(=O)n1Cc1ccccc1	50*[inhibitor]	0	-4	61	16	-4	99	-8	102
COc1ccc(Cl)cc1NC(=O)CN(C)CC(=O)Nc1c(C)n(C)n(-c2ccccc2)c1=O	x	-2	x	x	19	0	x	x	x
Cc1ccc(/C=N/Nc2cc(C)nc(NCc3ccccc3)n2)cc1	108	5	63*	199*	-1	34	150	25	104
On1c(-c2ccccc2Cl)nc2ccccc21	132*	-5	0	117	1	6	92	-7	100
SMILES	MEKK3 PB1 HTS	Apaf-1 inh	MEKK2mut PB1 HTS	MEKK2wt PB1 HTS	PREPL inhibitor	UBC13 inh	MEKK2wt confirm	MEKK2mut confirm	MEKK3-MEK5 inh
CC12CC3CC(C)(C1)CC(C(=O)NCc1cccnc1)(C3)C2	104	-8	4	107	-16	-2	x	x	x
NC(=S)c1cc2cc(Cl)ccc2oc1=O	106	4	13	108	8	-23	x	x	x
CCOC(=O)c1cnc2cc(C)nn2c1C	74*[inhibitor]	12	-10	87	0	-5	102	10	101
COc1cc(CNCCc2ccc(S(N)(=O)=O)cc2)ccc1OCc1ccc(Cl)cc1	105	-19	71*	232*	25	37	150	20	108
O=C(NC(=S)NC(CO)Cc1ccccc1)c1ccc(F)cc1 (centres undefined)	105	2	6	107	-18	8	x	x	x
COc1ccc(-c2nnc(SCC(=O)c3[nH]c(C)c(C(C)=O)c3C)o2)cc1	103	8	1	102	10	-11	x	x	x
CCN(CC)CCN(C(=O)c1ccc(C(=O)c2ccccc2)cc1)c1nc2cc3c(cc2s1)OCO3	110	27	31*	157*	15	11	151	22	110
COc1cc(C2C(C#N)=C(N)Oc3cc(O)ccc32)cc(OC)c1OC (centres undefined)	10*[inhibitor]	-3	-21	13*[inhibitor]	6	8	95	-3	99
COc1ccc(OC)c(C(=O)CN2C(=O)C(=O)N(C3CCCC3)C2=O)c1	x	6	x	x	15	-3	x	x	x
OCCNCc1cc(Br)ccc1OCc1ccc(Cl)cc1Cl	110	x	35*	145*	x	x	127	17	105
Cc1cnc2c(c1)C(=O)c1ccccc1-2	102	4	1	102	4	-7	x	x	x
O=C(C1CCCCN1S(=O)(=O)c1ccccc1[N+](=O)[O-])N1CCCC1 (centres undefined)	102	-1	-6	98	20	0	x	x	x
CN1CCN(C2=Cc3ccccc3Sc3cc(F)ccc32)CC1	97	4	11	136*	-1	11	149	37	113

Screening results as filed in PubChem.
